From ChEMBL document CHEMBL3414455, “Boronic species as promising inhibitors of the Staphylococcus aureus NorA efflux pump: study of 6-substituted pyridine-3-boronic acid derivatives” (Eur J Med Chem, 2015)
In brackets after ≈: the same amount, converted by molar mass.

Key:
Staphylococcus aureus [1] = test: Antibacterial activity against methicillin-susceptible […] Staphylococcus aureus ATCC 25923 after 24 hrs by two fold microdilution method; type: functional; conditions: ATCC 25923, 24 h
In short: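 Broth microdilution in Mueller-Hinton broth, about 10^6 CFU/mL per well, inoculum from an 18 h culture at 37°C. Compounds were dissolved in DMSO and tested in twofold serial dilutions, top 128 mg/L, or the highest fully soluble level (at least 16 mg/L). MIC is the lowest concentration giving complete growth inhibition after 24 h at 37°C, read at 620 nm and visually, in duplicate.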

Staphylococcus aureus [2] = test: Antibacterial activity against fluoroquinolone-resistant Staphylococcus aureus 1199B overexpressing NorA after 24 hrs by two fold microdilution method; type: functional
[3] = biological target: T1, Quinolone resistance protein NorA (Staphylococcus aureus) (UniProt P0A0J7); test: Inhibition of NorA in fluoroquinolone-resistant Staphylococcus aureus 1199B assessed as minimum modulatory concentration require to potentiate 4 ug/ml ciprofloxacin-induced antibacterial activity
T1 sequence (whole entry): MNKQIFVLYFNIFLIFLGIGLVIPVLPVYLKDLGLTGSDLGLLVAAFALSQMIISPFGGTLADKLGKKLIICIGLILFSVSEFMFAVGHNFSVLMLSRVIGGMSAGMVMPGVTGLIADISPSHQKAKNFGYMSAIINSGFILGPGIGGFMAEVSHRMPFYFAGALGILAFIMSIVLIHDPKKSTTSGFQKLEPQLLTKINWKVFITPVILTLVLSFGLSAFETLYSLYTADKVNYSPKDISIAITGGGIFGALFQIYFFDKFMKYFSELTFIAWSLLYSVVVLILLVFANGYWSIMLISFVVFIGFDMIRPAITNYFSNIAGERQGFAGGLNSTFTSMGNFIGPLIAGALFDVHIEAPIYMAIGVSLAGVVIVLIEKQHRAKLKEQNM

[4] = biological target: T1, Quinolone resistance protein NorA (Staphylococcus aureus); test: Inhibition of NorA in fluoroquinolone-resistant Staphylococcus aureus 1199B assessed as minimum modulatory concentration require to potentiate 2 ug/ml ciprofloxacin-induced antibacterial activity
[5] = Cytotoxicity against human KB cells assessed as growth inhibition at 10 uM after 72 hrs by MTS assay relative to control; type: cell-based; conditions: read-out: GI
In short: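 KB cells were grown in D-MEM with 10% FCS at 37°C under 5% CO2. Compounds in DMSO (1% final) were added 24 h after plating, and cells were exposed for 72 h. MTS was then added for 3 h and absorbance read at 490 nm. Inhibition = (1 − OD treated/OD DMSO control) × 100, in triplicate. Docetaxel 0.15 nM served as positive control.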

[6] = biological target: T1, Quinolone resistance protein NorA (Staphylococcus aureus); test: Inhibition of NorA in fluoroquinolone-resistant Staphylococcus aureus 1199B assessed as minimum modulatory concentration require to potentiate 16 ug/ml norfloxacin-induced antibacterial activity
[7] = biological target: T1, Quinolone resistance protein NorA (Staphylococcus aureus); test: Inhibition of NorA in fluoroquinolone-resistant Staphylococcus aureus 1199B assessed as minimum modulatory concentration require to potentiate 2 ug/ml ciprofloxacin-induced antibacterial activity at MMC relative to control
[8] = biological target: T1, Quinolone resistance protein NorA (Staphylococcus aureus); test: Inhibition of NorA in fluoroquinolone-resistant Staphylococcus aureus 1199B assessed as increase in ethidium bromide uptake at 20 ug/ml after 20 mins by fluorimetry relative to control
In short: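 Mid-log cells (overnight culture diluted 20-fold, 3.5 h, 37°C, 130 rpm) resuspended in Mueller-Hinton broth containing 10 mg/L EtBr, 37°C; compound added at 10 min (final 20 mg/L), fluorescence (ex 530/em 600 nm) followed 20 more min; rise over pre-addition baseline; reserpine 5 and 20 µg/mL positive, 1.6% DMSO negative; two or three experiments.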

[9] = biological target: ATP-dependent translocase ABCB1 (Homo sapiens, UniProt P08183); test: Inhibition of MDR1 in human NCI-ADR-RES cells assessed as increase in rhodamine-123 uptake at 1 to 100 uM after 1 hr by fluorescence assay; type: cell-based
In short: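 NCI/ADR-RES cells (P-gp overexpressing) were seeded at 60,000/well in RPMI. After 24 h they were washed with PBS and given compound (100, 10, 1 µM) plus 12.5 µM rhodamine 123 in FCS-free medium for 1 h at 37°C, 5% CO2. Cells were then washed, lysed in 20 mM Tris pH 7.7 with 0.2% SDS, and fluorescence read at 507/528 nm.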

[10] = Cytotoxicity against human KB cells assessed as growth inhibition at 10^-6 M after 72 hrs by MTS assay relative to control; type: cell-based; conditions: read-out: GI
Staphylococcus aureus [11] = test: microbe, parasite or virus in culture; conditions: 1199B, 24 h

Structure (SMILES) | MIC (Staphylococcus aureus [1]) [µg/mL] | MIC (Staphylococcus aureus [2]) [µg/mL] | MMC [3] [µg/mL] | MMC [4] | inhibition at 72 h, 10 µM [5] [%] | MMC [6] [µg/mL] | fold change (FC) [7] | inhibition [8] [%] | inhibition (INH) [9] | inhibition at 72 h, 1 µM [10] [%] | MIC (Staphylococcus aureus [11]) [µg/mL]
CC1(C)S[C@@H]2[C@H](NC(=O)[C@H](N)c3ccccc3)C(=O)N2[C@H]1C(=O)O [AMPICILLIN] | 0.25 (≈ 0.715 µM) | – | – | – | – | – | – | – | – | – | –
CCCCCCCOc1ccc(B(O)O)cn1 | > 16 | > 16 | 0.5 | 33.7 µM | 73 | 8 | – | – | – | – | –
OB(O)c1ccc(Oc2ccccc2)nc1 | > 128 | > 128 | 2 | 298 µM | 14 | 128 | – | – | – | – | –
OB(O)c1ccc(Oc2ccc(Cl)cc2Cl)nc1 | – | 128 (≈ 451 µM) | 1 | 56.4 µM | 1 | 32 | – | – | – | – | –
OB(O)c1ccc(OCc2ccc3c(c2)OCO3)nc1 | > 128 | > 128 | 64 | – | 0 | – | – | – | – | – | –
CCCOc1ccc(B(O)O)cn1 | > 128 | > 128 | 4 | > 128 µg/mL | 0 | > 128 | – | – | – | – | –
OB(O)c1ccc(OCCCCCCCc2ccccc2)nc1 | > 16 | > 16 | 0.5 | 12.8 µM | 62 | – | – | – | – | – | –
CCCCCCCCCCCCOc1ccc(B(O)O)cn1 | > 16 | > 16 | > 16 | > 16 µg/mL | 13 | – | – | – | – | – | –
OB(O)c1ccc(OCCCCc2ccccc2)nc1 | 64 (≈ 236 µM) | 32 (≈ 118 µM) | 0.25 | 14.8 µM | 13 | 8 | 4 | 42 | Not Active | – | –
OB(O)c1ccc(SCc2ccccc2)nc1 | 64 (≈ 261 µM) | 64 (≈ 261 µM) | 0.5 | 65.3 µM | 8 | 16 | – | – | – | – | –
CCn1cc(C(=O)O)c(=O)c2cc(F)c(N3CCNCC3)cc21 [NORFLOXACIN] | – | 64 (≈ 200 µM) | – | – | – | – | – | – | – | – | –
COC(=O)[C@H]1[C@H]2C[C@@H]3c4[nH]c5cc(OC)ccc5c4CCN3C[C@H]2C[C@@H](OC(=O)c2cc(OC)c(OC)c(OC)c2)[C@@H]1OC | – | – | – | 6.57 µM | – | – | – | – | – | – | –
OB(O)c1ccc(OCc2ccc(F)cc2)nc1 | > 128 | > 128 | 2 | 130 µM | 8 | 64 | – | – | – | – | –
CCCCCOc1ccc(B(O)O)cn1 | > 128 | > 128 | 2 | 306 µM | 16 | 64 | – | – | – | – | –
OB(O)c1ccc(NCc2ccccc2)nc1 | > 128 | > 128 | 32 | 561 µM | 0 | – | – | – | – | – | –
OB(O)c1ccc(OCCCCCc2ccccc2)nc1 | – | 16 (≈ 56.1 µM) | 2 | 14 µM | 60 | – | – | – | – | 6 | –
OB(O)c1ccc(OCCCCCCc2ccccc2)nc1 | > 16 | > 16 | 0.5 | 13.4 µM | 46 | – | – | – | – | – | –
Cc1cc(B(O)O)cnc1OCc1ccccc1 | – | > 128 | 4 | 65.8 µM | 15 | 8 | – | – | – | – | –
OB(O)c1ccc(OCc2ccc(Cl)c(Cl)c2)nc1 | – | 16 (≈ 53.7 µM) | 0.125 | 3.35 µM | 44 | – | – | – | – | 0 | –
OB(O)c1ccc(OCCc2ccccc2)nc1 | > 128 | > 128 | 1 | 65.8 µM | 28 | 16 | – | – | – | – | –
OB(O)c1ccc(OCc2ccc(Cl)cc2)nc1 | ≥ 128 | 128 (≈ 486 µM) | 1 | 121 µM | 33 | 16 | – | – | – | – | –
CCCCOc1ccc(B(O)O)cn1 | > 128 | > 128 | 2 | 328 µM | 1 | 64 | – | – | – | – | –
O=C(O)c1cn(C2CC2)c2cc(N3CCNCC3)c(F)cc2c1=O [CIPROFLOXACIN] | – | 8 (≈ 24.1 µM) | – | – | – | – | – | – | – | – | 0.5 (≈ 1.51 µM)
OB(O)c1ccc(OCCCc2ccccc2)nc1 | > 128 | > 128 | 0.5 | 15.6 µM | 83 | 8 | 4 | 43 | Not Active | 9 | –
OB(O)c1ccc(OCc2ccccc2)nc1 | > 128 | > 128 | 1 | 69.8 µM | – | 32 | 4 | – | – | – | –
CCCCCCOc1ccc(B(O)O)cn1 | – | > 128 | 2 | 71.7 µM | 46 | 16 | – | – | – | – | –
OB(O)c1cncc(OCc2ccccc2)c1 | > 128 | > 128 | 8 | > 128 µg/mL | 0 | – | – | – | – | – | –
COc1cc(COc2ccc(B(O)O)cn2)cc(OC)c1OC | > 128 | > 128 | 8 | – | 3 | – | – | – | – | – | –
